Assay results published in ChEMBL document CHEMBL1148382, “Synthesis and structure-activity relationship for a novel class of potent and selective carbamoyl-triazole based inhibitors of hormone sensitive lipase” (J Med Chem, 2004).

Experiments:
Acetylcholinesterase [1] = molecular target: T1, Acetylcholinesterase (Homo sapiens, UniProt P22303); assay: Inhibitory concentration against acetylcholinesterase
Cholinesterase = Cholinesterase (Homo sapiens, UniProt P06276); assay: Inhibitory concentration against butyrylcholinesterase.
Cholinesterase, sequence (P06276 whole entry): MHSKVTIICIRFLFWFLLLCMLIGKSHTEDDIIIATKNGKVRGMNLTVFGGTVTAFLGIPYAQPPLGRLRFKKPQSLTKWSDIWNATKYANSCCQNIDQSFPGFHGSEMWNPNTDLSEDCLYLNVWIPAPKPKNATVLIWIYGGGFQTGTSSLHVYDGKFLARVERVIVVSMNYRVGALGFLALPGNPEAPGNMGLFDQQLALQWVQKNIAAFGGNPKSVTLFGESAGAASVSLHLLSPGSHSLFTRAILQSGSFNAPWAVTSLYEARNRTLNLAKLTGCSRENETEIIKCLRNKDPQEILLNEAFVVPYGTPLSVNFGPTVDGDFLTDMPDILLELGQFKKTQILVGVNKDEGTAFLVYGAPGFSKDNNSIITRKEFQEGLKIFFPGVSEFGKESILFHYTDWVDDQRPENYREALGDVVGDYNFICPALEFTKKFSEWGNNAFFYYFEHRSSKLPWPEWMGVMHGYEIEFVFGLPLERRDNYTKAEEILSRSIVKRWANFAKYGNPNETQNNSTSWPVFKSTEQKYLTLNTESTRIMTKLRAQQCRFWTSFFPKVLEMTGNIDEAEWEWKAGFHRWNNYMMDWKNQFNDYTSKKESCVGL

Hormone-sensitive lipase = molecular target: T2, Hormone-sensitive lipase (Homo sapiens, UniProt Q05469); assay: Inhibition of hormone sensitive lipase (HSL).
T2 sequence (Q05469 whole entry): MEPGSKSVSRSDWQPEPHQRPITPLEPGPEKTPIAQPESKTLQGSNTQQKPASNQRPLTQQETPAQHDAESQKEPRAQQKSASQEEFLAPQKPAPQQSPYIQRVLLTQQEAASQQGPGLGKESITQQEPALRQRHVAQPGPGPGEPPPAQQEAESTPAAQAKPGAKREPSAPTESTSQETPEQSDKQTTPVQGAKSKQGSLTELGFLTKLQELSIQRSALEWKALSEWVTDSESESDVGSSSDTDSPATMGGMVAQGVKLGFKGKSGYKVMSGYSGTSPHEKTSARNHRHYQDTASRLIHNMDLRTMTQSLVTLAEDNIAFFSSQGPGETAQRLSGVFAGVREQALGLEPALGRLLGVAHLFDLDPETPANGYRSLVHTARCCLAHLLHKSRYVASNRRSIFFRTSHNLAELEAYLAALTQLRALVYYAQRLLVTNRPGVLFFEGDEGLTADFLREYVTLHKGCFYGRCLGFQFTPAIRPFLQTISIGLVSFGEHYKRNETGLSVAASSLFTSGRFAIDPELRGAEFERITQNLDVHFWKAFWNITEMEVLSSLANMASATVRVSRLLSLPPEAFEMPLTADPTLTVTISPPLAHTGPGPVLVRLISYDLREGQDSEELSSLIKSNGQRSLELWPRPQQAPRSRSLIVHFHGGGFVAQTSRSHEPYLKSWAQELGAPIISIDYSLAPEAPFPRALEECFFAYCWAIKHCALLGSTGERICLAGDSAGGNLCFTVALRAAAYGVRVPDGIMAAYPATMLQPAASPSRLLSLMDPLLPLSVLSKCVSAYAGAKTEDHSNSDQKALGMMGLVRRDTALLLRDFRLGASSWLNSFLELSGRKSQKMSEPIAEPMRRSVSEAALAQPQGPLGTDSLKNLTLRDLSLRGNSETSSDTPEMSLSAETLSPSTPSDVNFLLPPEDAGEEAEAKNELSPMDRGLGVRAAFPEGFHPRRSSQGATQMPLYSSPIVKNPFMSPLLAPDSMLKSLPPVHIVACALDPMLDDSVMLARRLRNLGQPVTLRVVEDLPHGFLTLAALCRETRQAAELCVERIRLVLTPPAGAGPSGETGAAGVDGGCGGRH

[2] = molecular target: T3, Hepatic triacylglycerol lipase (Homo sapiens, UniProt P11150); assay: Compound was tested to inhibit hepatic lipase (HL)
T3 sequence (P11150 whole entry): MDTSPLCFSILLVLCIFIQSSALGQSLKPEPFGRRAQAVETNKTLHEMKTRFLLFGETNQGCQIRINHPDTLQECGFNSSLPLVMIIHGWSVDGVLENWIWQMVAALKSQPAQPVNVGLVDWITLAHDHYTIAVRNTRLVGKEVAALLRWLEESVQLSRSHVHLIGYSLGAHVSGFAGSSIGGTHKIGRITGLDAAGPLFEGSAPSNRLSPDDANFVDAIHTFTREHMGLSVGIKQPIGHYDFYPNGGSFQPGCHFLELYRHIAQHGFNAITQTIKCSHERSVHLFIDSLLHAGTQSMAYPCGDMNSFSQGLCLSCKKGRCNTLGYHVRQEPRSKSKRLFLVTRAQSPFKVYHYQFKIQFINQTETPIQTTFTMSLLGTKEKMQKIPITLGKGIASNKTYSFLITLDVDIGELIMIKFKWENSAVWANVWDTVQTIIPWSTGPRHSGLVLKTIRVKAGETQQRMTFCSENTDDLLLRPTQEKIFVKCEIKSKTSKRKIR
Method in brief: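 Emulsion assay with a fluorochrome (NBD)-labeled triacylglyceride in phosphatidylcholine/phosphatidylinositol 3:1 micelles, diluted in PED-BSA buffer pH 7.0. HL (1 μg/mL) and inhibitor in DOC buffer (10 mM TRIS-HCl pH 8.5, 5 mM deoxycholate) preincubated 70 min at 25 °C, then added with NaCl and TRIS pH 8.5. Fluorescence (ex 450/em 545 nm) read at 0 and 120 min, 37 °C. Inhibitor top concentration 100 μM, six 5-fold dilutions, duplicates; sigmoidal variable-slope IC50 fit.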

[3] = molecular target: T4, Pancreatic triacylglycerol lipase (Homo sapiens, UniProt P16233); assay: Compound was tested to inhibit pancreatic lipase (PL)
T4 sequence (P16233 whole entry): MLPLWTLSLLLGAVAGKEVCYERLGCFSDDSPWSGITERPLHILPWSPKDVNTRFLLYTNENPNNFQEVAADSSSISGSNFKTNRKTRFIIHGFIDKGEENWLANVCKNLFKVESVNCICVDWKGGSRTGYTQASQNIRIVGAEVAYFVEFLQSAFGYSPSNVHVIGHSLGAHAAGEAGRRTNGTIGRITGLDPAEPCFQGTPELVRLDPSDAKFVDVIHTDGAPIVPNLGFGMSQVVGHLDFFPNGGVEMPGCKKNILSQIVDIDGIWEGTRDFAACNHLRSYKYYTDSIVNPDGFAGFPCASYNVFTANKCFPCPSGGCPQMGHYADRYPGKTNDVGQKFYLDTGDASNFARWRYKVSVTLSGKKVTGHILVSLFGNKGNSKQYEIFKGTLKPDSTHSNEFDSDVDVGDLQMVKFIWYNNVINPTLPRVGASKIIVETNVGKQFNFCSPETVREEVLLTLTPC
Method in brief: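 PL (1 μg/mL) plus colipase (5 μg/mL) preincubated with inhibitor 40 min at 25 °C. Then combined with TRIS buffer pH 8.0 (NaCl, 1 mM NaTDC) and labeled triacylglyceride emulsion prepared in TRIS pH 8.0 with 8 mM NaTDC, 0.3 M NaCl, 2 mM CaCl2. Fluorescence (ex 450/em 545 nm) read at 0 and 60 min, 37 °C. Six concentrations from 100 μM in 5-fold steps, duplicates; sigmoidal IC50 fit.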

[4] = molecular target: Lipoprotein lipase (Bos taurus) (UniProt P11151); assay: Compound was tested to inhibit lipoprotein lipase (LPL)
Lipoprotein lipase (Bos taurus), sequence (P11151 whole entry, looked up): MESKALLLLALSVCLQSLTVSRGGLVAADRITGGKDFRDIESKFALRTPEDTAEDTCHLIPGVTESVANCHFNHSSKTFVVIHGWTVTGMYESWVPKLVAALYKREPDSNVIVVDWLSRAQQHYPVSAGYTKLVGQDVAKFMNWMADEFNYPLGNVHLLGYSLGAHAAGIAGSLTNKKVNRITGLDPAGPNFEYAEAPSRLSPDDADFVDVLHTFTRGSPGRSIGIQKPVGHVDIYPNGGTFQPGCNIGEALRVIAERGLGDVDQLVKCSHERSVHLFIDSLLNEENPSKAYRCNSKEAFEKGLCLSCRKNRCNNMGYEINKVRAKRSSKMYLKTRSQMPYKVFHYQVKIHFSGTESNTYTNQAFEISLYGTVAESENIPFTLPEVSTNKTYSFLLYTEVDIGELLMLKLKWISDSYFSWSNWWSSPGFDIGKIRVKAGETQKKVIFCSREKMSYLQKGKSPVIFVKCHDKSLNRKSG

Acetylcholinesterase [5] = molecular target: T1, Acetylcholinesterase; assay: Inhibitory concentration against acetylcholinesterase; non classical inhibitor, maximum HSL inhibition of […]%

T1 sequence (P22303 whole entry): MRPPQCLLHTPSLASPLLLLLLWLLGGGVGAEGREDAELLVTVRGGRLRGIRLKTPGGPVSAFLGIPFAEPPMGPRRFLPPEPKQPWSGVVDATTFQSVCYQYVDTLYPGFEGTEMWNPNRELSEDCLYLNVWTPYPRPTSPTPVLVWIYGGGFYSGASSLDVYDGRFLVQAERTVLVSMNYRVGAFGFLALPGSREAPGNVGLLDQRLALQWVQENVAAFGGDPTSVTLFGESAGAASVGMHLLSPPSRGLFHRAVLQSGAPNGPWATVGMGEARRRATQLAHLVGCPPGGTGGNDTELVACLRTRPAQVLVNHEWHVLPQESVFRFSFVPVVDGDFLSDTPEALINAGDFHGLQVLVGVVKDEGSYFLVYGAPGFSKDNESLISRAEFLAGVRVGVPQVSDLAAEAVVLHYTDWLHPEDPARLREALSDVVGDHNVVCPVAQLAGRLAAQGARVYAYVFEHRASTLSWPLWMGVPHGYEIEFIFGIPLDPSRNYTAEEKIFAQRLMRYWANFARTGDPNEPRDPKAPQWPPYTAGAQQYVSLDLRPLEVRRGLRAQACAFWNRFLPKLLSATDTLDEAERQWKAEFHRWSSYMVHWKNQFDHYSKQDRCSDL

SMILES	IC50 (Acetylcholinesterase [1]) [nM]	IC50 (Cholinesterase) [nM]	IC50 (Hormone-sensitive lipase) [nM]	IC50 [2] [nM]	IC50 [3] [nM]	IC50 [4] [nM]	IC50 (Acetylcholinesterase [5])
CCCCCCSc1nc(-c2ccc(Cl)cc2)nn1C(=O)N1CCOCC1	> 50000	> 50000	> 50000	–	–	–	–
COc1ccc(-c2nc(SC)n(C(=O)N(C)C)n2)cc1	800	410	900	–	–	–	–
CCCCCCSc1nc(-c2ccc(C)cc2)nn1C(=O)N(C)C	200	300	> 50000	–	–	–	–
CCSc1nc(-c2ccc(Cl)cc2)nn1C(=O)N(C)C	56	50	210	–	–	–	–
COc1nn(-c2ccc(NC(=O)c3ccc(C(C)(C)C)cc3)cc2)c(=O)o1	> 50000	> 50000	23	1800	> 10000	200	–
CCCCCCSc1nc(-c2ccc(Cl)cc2)nn1C(=O)N1CCCCC1	< 10	> 50000	> 50000	–	–	–	–
CSc1nc(-c2ccc(Cl)cc2)nn1C(=O)N1CCOCC1	> 50000	14000	2000	–	–	–	–
Cc1c(C(C)C)c(=O)on1C(=O)N1CCC[C@H](C)C1	17000	> 50000	170	> 50000	> 50000	> 50000	–
CSc1nc(-c2ccc3ccccc3c2)nn1C(=O)N(C)C	50	130	2000	–	–	–	–
CSc1nc(-c2ccc(-c3ccccc3)cc2)nn1C(=O)N(C)C	560	230	1500	–	–	–	–
CN(C(=O)n1nc(-c2ccc(Cl)cc2)nc1SCC1CC1)c1ccccc1	–	–	62	–	–	–	Non classical inhibitor
CCCSc1nc(-c2ccc(Cl)cc2)nn1C(=O)N(C)C	300	100	60	–	–	–	–
O=C(N1CCCCC1)n1nc(-c2ccc(Cl)cc2)nc1SCC(F)(F)F	300	1000	400	–	–	–	–
CSc1nc(-c2ccc(C)cc2)nn1C(=O)N(C)c1ccccc1	2400	–	100	–	–	–	–
Cc1ccc(-c2nc(SCC(F)(F)F)n(C(=O)N(C)C)n2)cc1	200	460	600	–	–	–	–
CSc1nc(-c2ccc(OC(F)(F)F)cc2)nn1C(=O)N(C)c1ccccc1	> 50000	> 50000	250	> 50000	> 50000	> 50000	–

SMILES	IC50 (Acetylcholinesterase [1]) [nM]	IC50 (Cholinesterase) [nM]	IC50 (Hormone-sensitive lipase) [nM]	IC50 [2] [nM]	IC50 [3] [nM]	IC50 [4] [nM]	IC50 (Acetylcholinesterase [5])
CSc1nc(-c2ccc(Cl)cc2)nn1C(=O)N(C)c1ccccc1	1400	–	160	–	–	–	–
CSc1nc(-c2ccc(C(F)(F)F)cc2)nn1C(=O)N(C)C	500	100	100	–	–	–	–
CCSc1nc(-c2ccc(OC)cc2)nn1C(=O)N1CCOCC1	> 50000	4000	9000	–	–	–	–
CSc1nc(-c2ccc(Cl)cc2)nn1C(=O)N(C)C	100	< 10	20	–	–	–	–
CCSc1nc(-c2ccc(OC)cc2)nn1C(=O)N(C)c1ccccc1	1100	–	300	–	–	–	–
CCCCCCSc1nc(-c2ccc(Cl)cc2)nn1C(=O)N(C)c1ccccc1	> 50000	–	400	–	–	–	–
CSc1nc(-c2ccc(C)cc2)nn1C(=O)N1CCOCC1	> 50000	2000	4000	–	–	–	–
CSc1nc(/C=C/c2ccccc2)nn1C(=O)N(C)C	< 10	370	> 50000	–	–	–	–
O=C(N1CCCCC1)n1nc(-c2ccc(Cl)cc2)nc1SCC1CC1	100	900	200	–	–	–	–
CSc1nc(-c2ccc(OC(F)(F)F)cc2)nn1C(=O)N(C)C	800	200	100	–	–	–	–
O=C(N1CCOCC1)n1nc(-c2ccc(Cl)cc2)nc1SCC(F)(F)F	> 50000	> 50000	9000	–	–	–	–
CSc1nc(-c2ccc(C)cc2)nn1C(=O)N(C)C	800	200	30	–	–	–	–
CCOc1nn(-c2cccc(OCc3ccccc3)c2)c(=O)o1	750	920	1100	15000	> 10000	> 10000	–
CSc1nc(-c2ccc(Cl)cc2)nn1C(=O)N1CCCCC1	26	900	100	–	–	–	–
CCCCCCSc1nc(-c2ccc(C)cc2)nn1C(=O)N(C)c1ccccc1	> 50000	–	700	–	–	–	–
CN(C(=O)n1nc(-c2ccc(Cl)cc2)nc1SCC(F)(F)F)c1ccccc1	> 50000	> 50000	170	> 50000	> 50000	> 50000	–
